Measurements published in ChEMBL document CHEMBL1139356, “New uracil dimers showing erythroid differentiation inducing activities” (J Med Chem, 2009).
Active and inactive are the calls of the source. The rule behind the calls is not given here.

Experiments:
K562 [1] = assay: Inhibition of erythroid differentiation in human K562 cell assessed benzidine positive cells at 1 mM after 6 days by benzidine staining assay; assay type: functional; parameters: scale not given: the % may be the effect or the level left
Procedure, shortened: (§1)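 K562 cells seeded at 30 000 cells/mL and cultured with compound at the stated concentration for a 6-day induction period. Benzidine staining scores the percentage of hemoglobin-containing (benzidine-positive) cells. Values are average ± SD of three independent experiments.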

K562 [2] = assay: Inhibition of erythroid differentiation in human K562 cell assessed benzidine positive cells at 2 mM after 6 days by benzidine staining assay; assay type: functional; parameters: scale not given: the % may be the effect or the level left; procedure, shortened: as §1
K562 [3] = assay: Antiproliferative activity against human K562 cells after 4 days; assay type: functional, cell-based; conditions: K562, 96 h
K562 [4] = assay: Inhibition of erythroid differentiation in human K562 cell assessed benzidine positive cells at 800 uM after 6 days by benzidine staining assay; assay type: functional; parameters: scale not given: the % may be the effect or the level left; procedure, shortened: as §1
K562 [5] = assay: Inhibition of erythroid differentiation in human K562 cell assessed benzidine positive cells at 500 nM after 6 days by benzidine staining assay; assay type: functional; parameters: scale not given: the % may be the effect or the level left; conditions: in the assay text read “at 100 nM” for “at 500 nM”; procedure, shortened: as §1
K562 [6] = assay: Inhibition of erythroid differentiation in human K562 cell assessed benzidine positive cells at 300 uM after 6 days by benzidine staining assay; assay type: functional; parameters: scale not given: the % may be the effect or the level left; procedure, shortened: as §1
K562 [7] = assay: Inhibition of erythroid differentiation in human K562 cell assessed benzidine positive cells at 600 uM after 6 days by benzidine staining assay; assay type: functional; parameters: scale not given: the % may be the effect or the level left; procedure, shortened: as §1
MDA-MB-231 = assay: Antiproliferative activity against human MDA-MB-231 cells after 4 days; assay type: functional, cell-based; conditions: MDA-MB-231, 96 h
K562 [8] = assay: Inhibition of erythroid differentiation in human K562 cell assessed benzidine positive cells at 400 uM after 6 days by benzidine staining assay; assay type: functional; parameters: scale not given: the % may be the effect or the level left
Procedure, shortened: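 K562 cells cultured with 400 µM compound for 6 days. The proportion of hemoglobin-containing cells was scored by benzidine staining. Values are average ± SD of four independent experiments.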

K562 [9] = assay: Antiproliferative activity against human K562 cells after 4 days; conditions: K562, 96 h
RD = assay: Antiproliferative activity against human RD cells after 4 days; assay type: functional, cell-based; conditions: 96 h
[10] = Antiproliferative activity against human IB3-1 cells after 4 days; assay type: functional, cell-based; conditions: IB3-1, 96 h
MCF7 = assay: Antiproliferative activity against human MCF7 cells after 4 days; assay type: functional, cell-based; conditions: MCF7, 96 h
K562 [11] = assay: Inhibition of erythroid differentiation in human K562 cell assessed benzidine positive cells at 200 uM after 6 days by benzidine staining assay; assay type: functional; parameters: scale not given: the % may be the effect or the level left; procedure, shortened: as §1
K562 [12] = assay: Inhibition of erythroid differentiation in human K562 cell assessed benzidine positive cells at 100 uM after 6 days by benzidine staining assay; assay type: functional; parameters: scale not given: the % may be the effect or the level left; procedure, shortened: as §1

CO[C@H]1C[C@@H]2CC[C@@H](C)[C@@](O)(O2)C(=O)C(=O)N2CCCC[C@H]2C(=O)O[C@H]([C@H](C)C[C@@H]2CC[C@@H](O)[C@H](OC)C2)CC(=O)[C@H](C)/C=C(\C)[C@@H](O)[C@@H](OC)C(=O)[C@H](C)C[C@H](C)/C=C/C=C/C=C/1C [SIROLIMUS]
Activity (K562 [1]): 75.5%

CCCC(=O)O [BUTYRIC ACID]
Activity (K562 [2]): 32.5%

CCOC(=O)Cn1cc(C(=O)NCCOCCNC(=O)c2cn(CC(=O)OCC)c(=O)[nH]c2=O)c(=O)[nH]c1=O
IC50 (K562 [3]): > 800 µM
Activity (K562 [4]): 1%

CO[C@H](C(=O)[C@@H](O)[C@@H](C)O)[C@@H]1Cc2cc3cc(O[C@H]4C[C@@H](O[C@@H]5C[C@@H](O)[C@H](O)[C@@H](C)O5)[C@H](O)[C@@H](C)O4)c(C)c(O)c3c(O)c2C(=O)[C@H]1O[C@H]1C[C@@H](O[C@@H]2C[C@@H](O)[C@@H](O[C@@H]3C[C@](C)(O)[C@H](O)[C@@H](C)O3)[C@@H](C)O2)[C@H](O)[C@@H](C)O1 [PLICAMYCIN]
Activity (K562 [5]): 86.8%

CCCCCCCCn1cc(C(=O)O)c(=O)[nH]c1=O
IC50 (K562 [3]): 247 µM
Activity (K562 [6]): 30%

CCCCCCCCn1cc(C(=O)NCCCCCCCNC(=O)c2cn(CCCCCCCC)c(=O)[nH]c2=O)c(=O)[nH]c1=O
IC50 (K562 [3]): 220 µM
Activity (K562 [7]): 50%

CCCCCCCCn1cc(C(=O)NCc2ccc3ccc(CNC(=O)c4cn(CCCCCCCC)c(=O)[nH]c4=O)cc3c2)c(=O)[nH]c1=O
IC50 (MDA-MB-231): 171 µM
IC50 (K562 [3]): 517 µM
Activity (K562 [8]): 52%
Activity (K562 [7]): 78%
IC50 (K562 [9]): 517 µM
IC50 (RD): 76.6 µM
IC50 [10]: 505 µM
IC50 (MCF7): 197 µM

CCCCCCCCn1cc(C(=O)NCCCCCCCCNC(=O)c2cn(CCCCCCCC)c(=O)[nH]c2=O)c(=O)[nH]c1=O
IC50 (K562 [3]): 420 µM
Activity (K562 [7]): 45%

COC(=O)c1c[nH]c(=O)[nH]c1=O [ISOOROTIC ACID METHYL ESTER]
IC50 (K562 [3]): > 800 µM
Activity (K562 [4]): 5%

CCCCCCCCn1cc(C(=O)NCc2cccc(CNC(=O)c3cn(CCCCCCCC)c(=O)[nH]c3=O)c2)c(=O)[nH]c1=O
IC50 (K562 [3]): 247 µM
Activity (K562 [11]): 40%

CCCCCCCCn1cc(C(=O)NCCCCCCNC(=O)c2cn(CCCCCCCC)c(=O)[nH]c2=O)c(=O)[nH]c1=O
IC50 (K562 [3]): 600 µM
Activity (K562 [7]): 40%

CCCCNC(=O)c1cn(C)c(=O)[nH]c1=O
IC50 (K562 [3]): 536 µM
Activity (K562 [4]): 5%

CCCCCCCCn1cc(C(=O)NCc2ccccc2)c(=O)[nH]c1=O
IC50 (K562 [3]): 75 µM
Activity (K562 [8]): inactive
Activity (K562 [7]): inactive
Activity (K562 [11]): inactive
Activity (K562 [12]): 5%
